Assay results as given in ChEMBL document CHEMBL1145237, “Amide derivatives of 9,11-seco-estra-1,3,5(10)-trien-11-oic acid as modified orally active estrogen agonists with moderate antagonistic activity” (Bioorg Med Chem Lett, 2005).

How the values were obtained:
[1] = target: T1, Estrogen receptor (Rattus norvegicus) (UniProt P06211+Q62986); experiment: Estrogenic activity as percent gain in rat uterine weight at 10 mg/kg/day; assay type: functional, organism-based
Method in brief: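 Immature female rats were dosed orally once daily on days 28–30 of age at 10 mg/kg, with a vehicle-only control group. At autopsy on day 31, 24 h after the last dose, vaginal opening and vaginal-smear cornification were scored, and the blotted uterus was weighed fresh. Uterine gain was expressed as percent of vehicle control, as mean ± SEM of at least six observations per group.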

[2] = target: T1, Estrogen receptor (Rattus norvegicus); experiment: Estrogenic activity in rat uterine weight assay; assay type: functional
[3] = target: T1, Estrogen receptor (Rattus norvegicus); experiment: Relative binding affinity for immature rat cytosolic estrogen receptor; assay type: protein assay
Method in brief: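 Rat uterine cytosol receptor (20–21-day-old animals, pH 7.4 Tris-EDTA buffer) was incubated in triplicate for 18 h at 4 °C with fixed [3H]-estradiol and graded competitor concentrations, with DMF ≤5% final. Bound ligand was separated with dextran-coated charcoal and counted. Percent bound versus log concentration was plotted, and the 50%-inhibition concentration was compared with that of estradiol to give RBA.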

[4] = target: T1, Estrogen receptor (Rattus norvegicus)
Rattus norvegicus = organism: Rattus norvegicus; experiment: Percent inhibition of ethynylestradiol-induced uterine weight gain in ovariectomized immature rats; set-up: concentration or dose not given beside the values; settings: concentration not given here

| SMILES | Gain [1] [%] | Weight [2] [mg] | RBA [3] [%] | Weight [4] [mg] | inhibition (Rattus norvegicus) [%] |
| --- | --- | --- | --- | --- | --- |
| COc1ccc2c(c1)CCC(C1CC[C@H](OC(C)=O)[C@@]1(C)CC(=O)Nc1ccccc1)C2 (stereo not given in full) | 2.91 | 18 | < 0.001 | 69 | 11.5 |
| CCCCNC(=O)C[C@@]1(C)C(C2CCc3cc(OC)ccc3C2)CC[C@@H]1OC(C)=O (stereo not given in full) | 133 | 40.7 | < 0.001 | 70.9 | 22.1 |
| COc1ccc2c(c1)CCC(C1CC[C@H](OC(C)=O)[C@@]1(C)CC(=O)NCCc1ccccc1)C2 (stereo not given in full) | 8.57 | 19 | < 0.001 | 73 | 6.41 |
| CCCCCCCCCCCCNC(=O)C[C@@]1(C)C(C2CCc3cc(OC)ccc3C2)CC[C@@H]1OC(C)=O (stereo not given in full) | 412 | 82.4 | < 0.001 | 90 | 11.7 |
| COc1ccc2c(c1)CCC(C1CC[C@H](OC(C)=O)[C@@]1(C)CC(=O)NCc1ccccc1)C2 (stereo not given in full) | 362 | 74.4 | < 0.001 | 87.7 | 14 |
| CCCNC(=O)C[C@@]1(C)C(C2CCc3cc(OC)ccc3C2)CC[C@@H]1OC(C)=O (stereo not given in full) | 6.63 | 18.7 | < 0.001 | 67.2 | 26.1 |
| COc1cccc(NC(=O)C[C@@]2(C)C(C3CCc4cc(OC)ccc4C3)CC[C@@H]2OC(C)=O)c1 (stereo not given in full) | 428 | 84.9 | < 0.001 | 86 | 15.6 |
| CCCCCNC(=O)C[C@@]1(C)C(C2CCc3cc(OC)ccc3C2)CC[C@@H]1OC(C)=O (stereo not given in full) | 35.2 | 23.7 | < 0.001 | 75.3 | 17.2 |
| COc1ccc2c(c1)CCC(C1CC[C@H](OC(C)=O)[C@@]1(C)CC(=O)NCCCc1ccccc1)C2 (stereo not given in full) | 422 | 74.3 | < 0.001 | 83.6 | 10 |
| COc1ccc(NC(=O)C[C@@]2(C)C(C3CCc4cc(OC)ccc4C3)CC[C@@H]2OC(C)=O)cc1 (stereo not given in full) | 282 | 70.7 | < 0.001 | 77.5 | 20.2 |
| CCCCCCCCNC(=O)C[C@@]1(C)C(C2CCc3cc(OC)ccc3C2)CC[C@@H]1OC(C)=O (stereo not given in full) | 441 | 87 | < 0.001 | 95.9 | 5.98 |
